Data as given in ChEMBL document CHEMBL4406803, “A- and D-Ring Structural Modifications of an Androsterone Derivative Inhibiting 17β-Hydroxysteroid Dehydrogenase Type 3: Chemical Synthesis and Structure-Activity Relationships” (J Med Chem, 2019).
Activity calls are given as the source filed them. The rule behind the calls is not given here.

How the values were obtained:
[1] = target: T1, 17-beta-hydroxysteroid dehydrogenase type 3 (Homo sapiens) (UniProt P37058); experiment: Inhibition of 17beta-HSD3 (unknown origin) expressed in human LNCAP cells assessed as reduction in [14C]-testosterone formation from [14C]-4-androstene-3,17-dione at 1 uM measured after 1 hr relative to control; assay type: cell-based
T1 sequence (whole entry): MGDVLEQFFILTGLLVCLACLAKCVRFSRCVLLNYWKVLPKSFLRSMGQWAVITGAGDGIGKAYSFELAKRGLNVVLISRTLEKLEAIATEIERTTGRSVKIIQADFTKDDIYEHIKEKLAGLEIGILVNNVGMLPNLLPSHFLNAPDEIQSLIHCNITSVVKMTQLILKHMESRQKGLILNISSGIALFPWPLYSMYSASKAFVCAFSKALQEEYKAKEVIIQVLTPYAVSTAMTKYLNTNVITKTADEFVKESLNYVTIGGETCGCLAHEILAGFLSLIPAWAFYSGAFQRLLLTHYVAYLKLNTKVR
How it was run: (§1)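 LNCaP cells stably transfected with 17β-HSD3 were plated at 10,000 per well in hygromycin-free medium and grown 2 days. They were then given 15 nM [14C]-4-androstenedione plus inhibitor at 0.1, 0.5 or 1.0 µM (0.05% DMSO final) for 1 h. Steroids were ether-extracted, separated by TLC and quantified by radioimaging. Results are % inhibition of conversion to T.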

PC-3 [2] = experiment: Antiproliferative activity against AR-deficient human PC3 cells assessed as reduction in cell proliferation at 0.5 uM measured after 3 days by MTS assay relative to control; assay type: functional; design: scale not given: the % may be the effect or the level left
How it was run: (§2)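 Androgen-independent PC-3 cells were plated at 3,000 per well in triplicate in RPMI-1640 with 10% FBS. Compounds were added at 0.1, 0.5 and 1.0 µM from DMSO stock, with 0.05% DMSO in controls, and incubated 3 days. Growth was read by MTS (4 h, 490 nm) and expressed as % of non-treated control (100%).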

[3] = target: T1, 17-beta-hydroxysteroid dehydrogenase type 3 (Homo sapiens); experiment: Inhibition of 17beta-HSD3 (unknown origin) expressed in human LNCAP cells assessed as reduction in [14C]-testosterone formation from [14C]-4-androstene-3,17-dione at 0.5 uM measured after 1 hr relative to control; assay type: cell-based; how it was run: as §1
[4] = target: T1, 17-beta-hydroxysteroid dehydrogenase type 3 (Homo sapiens); experiment: Inhibition of 17beta-HSD3 (unknown origin) expressed in human LNCAP cells assessed as reduction in [14C]-testosterone formation from [14C]-4-androstene-3,17-dione at 0.1 uM measured after 1 hr relative to control; assay type: cell-based; how it was run: as §1
[5] = Plasma concentration in mouse at 25 mg/kg, sc administered as single dose measured after 3 hrs by LC-MS/MS analysis; assay type: ADME, organism-based
How it was run: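 Female mice were fasted 8 h, then given a single 25 mg/kg subcutaneous dose in 0.1 mL of 0.4% aqueous methylcellulose with 8% DMSO. At 3 h, blood was taken by cardiac puncture into K-EDTA tubes (3 mice per group). Plasma was extracted and analysed by LC-MS/MS against a plasma calibration curve.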

LAPC4 [6] = experiment: Antiproliferative activity against human LAPC4 cells expressing androgen receptor assessed as inhibition of cell proliferation supplemented with fresh medium containing compounds every 3 days for 7 days by MTS assay; assay type: functional, cell-based
How it was run: (§3)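 Androgen-dependent LAPC-4 cells were seeded at 5,000 per well in IMDM with 5% dextran-coated charcoal-treated FBS and pre-incubated 24 h at 37 °C, 5% CO2. Compounds were added from DMSO stock at 0.1, 0.5 and 1.0 µM, with 0.05% DMSO in controls. Incubation lasted 7 days, with a medium change at day 3. Growth was read by MTS (4 h, 490 nm) as % of untreated control (100%), in triplicate.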

PC-3 [7] = experiment: Antiproliferative activity against AR-deficient human PC3 cells assessed as reduction in cell proliferation at 1 uM measured after 3 days by MTS assay relative to control; assay type: functional; design: scale not given: the % may be the effect or the level left; how it was run: as §2
LAPC4 [8] = experiment: Antiproliferative activity against human LAPC4 cells expressing androgen receptor assessed as inhibition of cell proliferation at 1 uM supplemented with fresh medium containing compounds every 3 days for 7 days by MTS assay relative to control; assay type: functional; how it was run: as §3
LAPC4 [9] = experiment: Antiproliferative activity against human LAPC4 cells expressing androgen receptor assessed as inhibition of cell proliferation at 0.5 uM supplemented with fresh medium containing compounds every 3 days for 7 days by MTS assay relative to control; assay type: functional; how it was run: as §3
[10] = Stability of the compound in human liver S9 fraction at 10 uM measured after 1 hr by NADPH by HPLC-MS analysis; assay type: ADME, subcellular; conditions: s9, 1 h
How it was run: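 Substrate (10 µM) was incubated 1 h at 37 °C with 40 µg human liver S9 fraction in 50 mM Tris with 10 mM MgCl2, with or without 10 mM NADPH. The reaction was stopped with MeOH. Remaining parent was measured by HPLC-MS (UV 190 nm) as the AUC ratio with/without NADPH ×100. Values are the mean ± SD of four independent experiments.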

PC-3 [11] = experiment: Antiproliferative activity against AR-deficient human PC3 cells assessed as reduction in cell proliferation at 0.1 uM measured after 3 days by MTS assay relative to control; assay type: functional; design: scale not given: the % may be the effect or the level left; how it was run: as §2
[12] = target: T2, 17-beta-hydroxysteroid dehydrogenase type 3 (Rattus norvegicus, UniProt O54939); experiment: Inhibition of 17beta-HSD3 in Sprague-Dawley rat testes microsomal fraction assessed as reduction in [14C]-testosterone formation from [14C]-4-androstene-3,17-dione measured after 2 hrs; design: species or system Testis
T2 sequence (O54939 whole entry): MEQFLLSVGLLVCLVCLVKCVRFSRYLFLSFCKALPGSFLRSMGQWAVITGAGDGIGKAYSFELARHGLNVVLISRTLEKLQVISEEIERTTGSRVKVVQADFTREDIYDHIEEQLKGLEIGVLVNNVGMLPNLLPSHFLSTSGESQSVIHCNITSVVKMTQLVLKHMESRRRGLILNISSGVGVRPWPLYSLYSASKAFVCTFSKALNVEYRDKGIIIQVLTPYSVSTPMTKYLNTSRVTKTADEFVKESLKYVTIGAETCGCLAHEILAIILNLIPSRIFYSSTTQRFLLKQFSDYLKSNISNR
How it was run: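 The enzyme source was a microsomal fraction from Sprague-Dawley rat testes, prepared by homogenization in phosphate/sucrose/EDTA buffer (pH 7.5) and centrifugation at 100,000 g. The assay ran 2 h at 37 °C in 50 mM sodium phosphate (pH 7.4, 20% glycerol, 1 mM EDTA) with NADPH cofactor and [14C]-4-androstenedione. [14C]-T formation was measured at six inhibitor concentrations in triplicate, and IC50 was fitted from the curves.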

[13] = target: T3, 17-beta-hydroxysteroid dehydrogenase type 3 (Homo sapiens, UniProt P37058); experiment: Inhibition of 17beta-HSD3 (unknown origin) expressed in human LNCAP cells assessed as reduction in [14C]-testosterone formation from [14C]-4-androstene-3,17-dione measured after 1 hr; assay type: cell-based
T3 sequence (P37058 whole entry): T1 sequence (whole entry)
How it was run: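 Transfected LNCaP[17β-HSD3] cells were incubated 1 h with 15 nM [14C]-4-androstenedione and inhibitor at seven concentrations (0.001–5.0 µM; 0.05% DMSO). [14C]-T formation was measured by TLC and radioimaging. IC50 was obtained by curve fitting, averaging two independent experiments in triplicate.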

LAPC4 [14] = experiment: Antiproliferative activity against human LAPC4 cells expressing androgen receptor assessed as inhibition of cell proliferation at 0.1 uM supplemented with fresh medium containing compounds every 3 days for 7 days by MTS assay relative to control; assay type: functional; how it was run: as §3
T47D [15] = experiment: Estrogenic activity in human T47D cells assessed as stimulation of cell proliferation at 1 to 5 uM; assay type: ADME, cell-based
T47D [16] = experiment: Antiproliferative activity against human T47D cells assessed as reduction in cell proliferation at 1 to 5 uM; assay type: functional, cell-based
LAPC4 [17] = experiment: Antiproliferative activity against human LAPC4 cells expressing androgen receptor assessed as inhibition of cell proliferation at 1 uM measured after 3 days by MTS assay relative to control; assay type: functional; conditions: LAPC4, 72 h
LAPC4 [18] = experiment: Antiproliferative activity against human LAPC4 cells expressing androgen receptor assessed as inhibition of cell proliferation at 0.1 uM measured after 3 days by MTS assay relative to control; assay type: functional; conditions: LAPC4, 72 h
LAPC4 [19] = experiment: Antiproliferative activity against human LAPC4 cells expressing androgen receptor assessed as inhibition of cell proliferation at 0.5 uM measured after 3 days by MTS assay relative to control; assay type: functional; conditions: LAPC4, 72 h

With CC1CN(S(=O)(=O)c2ccccc2C(F)(F)F)C(C)CN1C(=O)c1ccc2c(c1)CC[C@@H]1[C@@H]2CC[C@]2(C)C(=O)CC[C@@H]12 (some centres not stated) the inhibition [1] was 90%, the Activity (PC-3 [2]) was 0% and the inhibition [3] was 78%. For the same compound, the inhibition [4] was 45%, the concentration at 3 h [5] was 108 ng/mL and the inhibition (LAPC4 [6]) was “Dose-dependent effect”. For the same compound, the Activity (PC-3 [7]) was 6%, the “inhibition (INH)” value (LAPC4 [8]) was 63% and the “inhibition (INH)” value (LAPC4 [9]) was 54%. For the same compound, the Stability [10] was “Stable”, the Activity (PC-3 [11]) was 7% and the IC50 [12] was 110 nM. The IC50 [13] was 100 nM and the “inhibition (INH)” value (LAPC4 [14]) was 40%.

Work on CC1CN(S(=O)(=O)c2ccccc2C(F)(F)F)C(C)CN1CCc1ccc2c(c1)CC[C@@H]1[C@@H]2CC[C@]2(C)C(=O)CC[C@@H]12 (some centres not stated) yielded an inhibition [1] of 70%, an Activity (PC-3 [2]) of 5% and an inhibition [3] of 60%. The inhibition [4] was 38%, the concentration at 3 h [5] was 51.6 ng/mL and the Activity (T47D [15]) was “Non-Toxic”. The inhibition (LAPC4 [6]) was “Dose-dependent effect”, the Activity (PC-3 [7]) was 1% and the Activity (T47D [16]) was “inactive”. The “inhibition (INH)” value (LAPC4 [8]) was 79%, the “inhibition (INH)” value (LAPC4 [9]) was 80% and the Activity (PC-3 [11]) was 1%. The IC50 [12] was 100 nM, the IC50 [13] was 130 nM and the “inhibition (INH)” value (LAPC4 [14]) was 48%.

CC1CN(S(=O)(=O)c2ccccc2C(F)(F)F)C(C)CN1Cc1cc2c(cc1O)CC[C@@H]1[C@@H]2CC[C@]2(C)C(=O)CC[C@@H]12 (some centres not stated) gave an inhibition [1] of 84%, an Activity (PC-3 [2]) of 5% and an inhibition [3] of 76%. The inhibition [4] was 50%, the concentration at 3 h [5] was 89.3 ng/mL and the Activity (T47D [15]) was “Non-Toxic”. The Activity (PC-3 [7]) was 7%, the Activity (T47D [16]) was “inactive” and the “inhibition (INH)” value (LAPC4 [8]) was 6%. For the same compound, the “inhibition (INH)” value (LAPC4 [9]) was 7%, the Activity (PC-3 [11]) was 4% and the IC50 [12] was 120 nM. For the same compound, the IC50 [13] was 170 nM and the “inhibition (INH)” value (LAPC4 [14]) was 0%.

Work on C#C[C@]1(O)CC[C@H]2[C@@H]3CCc4cc(OC)c(N5CCN(C(=O)[C@@H]6CCCN6C(=O)c6ccc7ccccc7n6)CC5)cc4[C@H]3CC[C@@]21C yielded an inhibition at 1 µM (LAPC4 [17]) of 69%, an Activity (PC-3 [2]) of 20% and an Activity (PC-3 [7]) of 39%. It also gave an inhibition at 0.1 µM (LAPC4 [18]) of 19%, an inhibition at 0.5 µM (LAPC4 [19]) of 62% and an Activity (PC-3 [11]) of 3%.

CC1CN(S(=O)(=O)c2ccccc2C(F)(F)F)C(C)CN1CC(O)c1ccc2c(c1)CC[C@@H]1[C@@H]2CC[C@]2(C)C(=O)CC[C@@H]12 (single isomer, unassigned; diastereomer B) showed an Activity (PC-3 [2]) of 6%, a concentration at 3 h [5] of 48.7 ng/mL and an Activity (PC-3 [7]) of 5%. For the same compound, the “inhibition (INH)” value (LAPC4 [8]) was 44%, the “inhibition (INH)” value (LAPC4 [9]) was 32% and the Activity (PC-3 [11]) was 8%. The IC50 [12] was 60 nM, the IC50 [13] was 20 nM and the “inhibition (INH)” value (LAPC4 [14]) was -3%.

In the case of CC1CN(S(=O)(=O)c2ccccc2C(F)(F)F)C(C)CN1C[C@@]1(O)CC[C@@]2(C)[C@@H](CC[C@@H]3[C@@H]2CC[C@]2(C)C(=O)CC[C@@H]32)C1 (some centres not stated), the inhibition [1] is reported as 100%, the Activity (PC-3 [2]) is reported as 6% and the inhibition [3] is reported as 96%. The inhibition [4] was 60%, the concentration at 3 h [5] was 27.7 ng/mL and the inhibition (LAPC4 [6]) was “Dose-dependent effect”. For the same compound, the Activity (PC-3 [7]) was 11%, the “inhibition (INH)” value (LAPC4 [8]) was 67% and the “inhibition (INH)” value (LAPC4 [9]) was 52%. For the same compound, the Stability [10] was “Unstable”, the Activity (PC-3 [11]) was 9% and the IC50 [12] was 80 nM. The IC50 [13] was 90 nM and the “inhibition (INH)” value (LAPC4 [14]) was 4%.
